# Data as given in article PMC3077087 (Cancer research, 2011).
# Legend:
# [1] = tested on: RIP-Tag2 tumors; assay: VEGF in RIP-Tag2 tumor lysates, multiplex antibody array; type: in vivo, mice; settings: for VEGF-B expression: data not shown
# Method in brief: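 Tumors from RIP-Tag2 mice given vehicle, test compound or rapamycin. Tumor lysates run on mouse angiogenesis antibody arrays per manufacturer's directions. VEGF signal read as pixel density. SEM of 3–8 mice per group; ANOVA with Fisher PLSD.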
# [2] = tested on: RIP-Tag2 tumors; assay: RIP-Tag2 tumor vascularity; type: in vivo, mice
# Method in brief: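 RIP-Tag2 mice, 9–10 weeks old, dosed up to 7 days. Vehicle (Labrafil or water); test compound 75 mg/kg BID by gavage; OSI-930 200 mg/kg QD by gavage; rapamycin 20 mg/kg QD ip. Perfusion-fixed, 60–80 µm sections stained for CD31 and basement membrane. Area density at threshold 30–50; empty sleeves scored. SEM of 3–8 mice per group; ANOVA/Fisher PLSD.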
# [3] = target: RET (Homo sapiens, UniProt P07949); assay: Panel of 98 purified protein kinases: RET; type: biochemical; settings: 98 purified protein kinases panel, data not shown
# RET, sequence (P07949 29-1114, species assumed): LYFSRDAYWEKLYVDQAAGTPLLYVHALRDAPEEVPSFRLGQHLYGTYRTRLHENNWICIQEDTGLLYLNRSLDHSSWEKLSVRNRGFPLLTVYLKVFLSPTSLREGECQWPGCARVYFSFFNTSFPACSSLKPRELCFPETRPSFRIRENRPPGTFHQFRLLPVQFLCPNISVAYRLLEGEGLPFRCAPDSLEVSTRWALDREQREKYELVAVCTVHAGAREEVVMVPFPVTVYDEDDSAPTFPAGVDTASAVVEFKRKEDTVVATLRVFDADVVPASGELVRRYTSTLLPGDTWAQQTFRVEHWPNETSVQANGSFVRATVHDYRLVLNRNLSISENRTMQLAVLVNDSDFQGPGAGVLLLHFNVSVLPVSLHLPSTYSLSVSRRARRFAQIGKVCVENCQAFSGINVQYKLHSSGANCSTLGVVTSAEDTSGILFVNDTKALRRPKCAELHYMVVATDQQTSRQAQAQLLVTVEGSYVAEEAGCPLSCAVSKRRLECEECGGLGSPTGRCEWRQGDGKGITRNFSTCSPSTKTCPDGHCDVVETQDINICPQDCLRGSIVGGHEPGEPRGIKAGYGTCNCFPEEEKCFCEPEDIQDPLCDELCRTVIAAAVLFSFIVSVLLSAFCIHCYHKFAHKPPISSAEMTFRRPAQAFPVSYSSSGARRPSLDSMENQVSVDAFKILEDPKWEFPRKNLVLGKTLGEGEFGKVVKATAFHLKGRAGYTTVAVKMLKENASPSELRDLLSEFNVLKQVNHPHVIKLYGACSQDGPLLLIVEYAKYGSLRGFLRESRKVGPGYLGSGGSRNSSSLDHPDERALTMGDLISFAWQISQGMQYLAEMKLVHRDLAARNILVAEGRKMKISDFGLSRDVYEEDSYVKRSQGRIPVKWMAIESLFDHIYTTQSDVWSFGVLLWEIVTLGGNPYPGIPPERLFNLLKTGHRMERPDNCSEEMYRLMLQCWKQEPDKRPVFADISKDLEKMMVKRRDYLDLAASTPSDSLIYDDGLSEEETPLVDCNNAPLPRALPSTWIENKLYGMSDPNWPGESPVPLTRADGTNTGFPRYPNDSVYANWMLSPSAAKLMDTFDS
# [4] = target: JNK3 (Homo sapiens, UniProt P53779); assay: Panel of 98 purified protein kinases: JNK3; type: biochemical; settings: 98 purified protein kinases panel, data not shown
# JNK3, sequence (P53779 whole entry, species assumed): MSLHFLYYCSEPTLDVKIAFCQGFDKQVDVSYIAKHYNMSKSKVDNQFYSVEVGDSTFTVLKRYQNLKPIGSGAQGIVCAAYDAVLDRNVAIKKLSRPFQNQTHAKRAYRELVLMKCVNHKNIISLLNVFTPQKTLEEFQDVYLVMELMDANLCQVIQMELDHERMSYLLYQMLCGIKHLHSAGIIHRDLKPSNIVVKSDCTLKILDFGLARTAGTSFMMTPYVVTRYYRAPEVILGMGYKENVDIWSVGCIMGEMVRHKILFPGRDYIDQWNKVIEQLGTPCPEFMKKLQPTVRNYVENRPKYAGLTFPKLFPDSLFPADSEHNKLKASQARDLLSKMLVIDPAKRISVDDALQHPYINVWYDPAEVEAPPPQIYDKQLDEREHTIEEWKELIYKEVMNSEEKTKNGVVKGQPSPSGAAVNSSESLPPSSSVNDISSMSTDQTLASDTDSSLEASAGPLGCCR
# [5] = target: PI3Kδ (Homo sapiens, UniProt O00329); assay: Panel of 98 purified protein kinases: PI3Kδ; type: biochemical; settings: 98 purified protein kinases panel, data not shown
# PI3Kδ, sequence (O00329 whole entry, species assumed): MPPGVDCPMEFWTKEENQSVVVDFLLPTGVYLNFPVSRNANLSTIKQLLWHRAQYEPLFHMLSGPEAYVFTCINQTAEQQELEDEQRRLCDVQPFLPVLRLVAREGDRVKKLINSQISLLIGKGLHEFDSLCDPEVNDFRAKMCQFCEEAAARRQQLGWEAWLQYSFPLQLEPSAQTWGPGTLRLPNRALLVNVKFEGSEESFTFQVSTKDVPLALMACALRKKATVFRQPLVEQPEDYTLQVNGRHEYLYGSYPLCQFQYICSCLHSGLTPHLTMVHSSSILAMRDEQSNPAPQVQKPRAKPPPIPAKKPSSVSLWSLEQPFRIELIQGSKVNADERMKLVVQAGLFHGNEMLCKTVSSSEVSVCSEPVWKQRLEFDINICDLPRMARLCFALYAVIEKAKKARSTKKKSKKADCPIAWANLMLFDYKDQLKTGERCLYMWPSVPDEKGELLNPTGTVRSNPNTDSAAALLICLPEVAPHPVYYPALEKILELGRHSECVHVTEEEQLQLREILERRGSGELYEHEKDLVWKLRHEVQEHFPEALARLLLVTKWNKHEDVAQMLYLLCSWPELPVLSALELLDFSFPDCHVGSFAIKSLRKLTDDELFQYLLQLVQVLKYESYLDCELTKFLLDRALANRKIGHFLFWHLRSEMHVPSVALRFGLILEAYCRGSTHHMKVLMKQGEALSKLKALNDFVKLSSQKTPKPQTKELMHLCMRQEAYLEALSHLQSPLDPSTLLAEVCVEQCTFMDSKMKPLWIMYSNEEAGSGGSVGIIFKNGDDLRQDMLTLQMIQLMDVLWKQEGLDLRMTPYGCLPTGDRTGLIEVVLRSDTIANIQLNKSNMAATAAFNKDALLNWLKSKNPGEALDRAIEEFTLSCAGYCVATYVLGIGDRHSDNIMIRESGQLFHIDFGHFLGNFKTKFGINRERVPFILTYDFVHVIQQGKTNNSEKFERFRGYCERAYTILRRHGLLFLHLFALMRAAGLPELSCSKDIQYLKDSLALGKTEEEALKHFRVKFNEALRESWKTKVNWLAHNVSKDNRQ
# PI3Kδ, sequence (P27986 whole entry partner, species assumed): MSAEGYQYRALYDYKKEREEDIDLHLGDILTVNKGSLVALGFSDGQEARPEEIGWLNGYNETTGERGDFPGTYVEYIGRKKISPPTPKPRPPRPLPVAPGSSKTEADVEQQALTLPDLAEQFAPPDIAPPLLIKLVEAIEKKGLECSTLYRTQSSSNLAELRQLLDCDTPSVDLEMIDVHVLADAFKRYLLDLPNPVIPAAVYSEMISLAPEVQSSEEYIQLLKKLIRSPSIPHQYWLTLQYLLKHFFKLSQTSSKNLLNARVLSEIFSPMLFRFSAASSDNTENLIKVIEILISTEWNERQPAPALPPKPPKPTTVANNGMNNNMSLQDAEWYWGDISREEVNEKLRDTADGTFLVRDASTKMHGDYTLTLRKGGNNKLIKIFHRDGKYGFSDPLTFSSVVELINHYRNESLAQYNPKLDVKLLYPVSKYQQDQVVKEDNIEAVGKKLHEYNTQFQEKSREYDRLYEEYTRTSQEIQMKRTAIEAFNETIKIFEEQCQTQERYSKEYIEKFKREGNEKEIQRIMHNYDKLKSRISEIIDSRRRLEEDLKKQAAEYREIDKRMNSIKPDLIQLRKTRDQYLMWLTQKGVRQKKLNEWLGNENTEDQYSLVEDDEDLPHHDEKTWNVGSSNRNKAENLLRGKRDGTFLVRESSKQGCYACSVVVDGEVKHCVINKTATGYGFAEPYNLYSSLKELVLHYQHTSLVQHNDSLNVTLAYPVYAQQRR
# [6] = tested on: mTORC1 and mTORC2 signaling; assay: In vitro mTORC1/mTORC2 signaling; type: cell-based; settings: for Akt phosphorylation at mTORC2-specific Ser473 site: Supplemental Figure 1A
# [7] = tested on: GEO colorectal xenograft; assay: GEO xenograft tumor growth; type: in vivo, mice; settings: GEO xenografts, compared with rapamycin
# [8] = tested on: RIP-Tag2 pancreatic neuroendocrine tumors; assay: Signaling, proliferation and apoptosis in RIP-Tag2 tumors, single agents; type: in vivo, mice; settings: for Akt and 4E-BP1 phosphorylation: 7-day treatment
# Method in brief: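 RIP-Tag2 mice (9–10 weeks) treated 7 days: test compound 75 mg/kg BID gavage, rapamycin 20 mg/kg QD ip, or vehicle. Perfusion-fixed tumor sections (60–80 µm) immunostained for phospho-S6K, phospho-Akt and phospho-4E-BP1 with CD31, plus phospho-histone H3 and activated caspase-3. Examined by fluorescence/confocal microscopy and quantified. SEM of 3–8 mice per group; ANOVA with Fisher PLSD.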
# [9] = target: MEK2 (Homo sapiens, UniProt P36507); assay: Panel of 98 purified protein kinases: MEK2; type: biochemical; settings: 98 purified protein kinases panel, data not shown
# [10] = target: T1, PDK1 (Homo sapiens, UniProt O15530); assay: Activity against PDK1; type: biochemical
# T1 sequence (O15530 1-556): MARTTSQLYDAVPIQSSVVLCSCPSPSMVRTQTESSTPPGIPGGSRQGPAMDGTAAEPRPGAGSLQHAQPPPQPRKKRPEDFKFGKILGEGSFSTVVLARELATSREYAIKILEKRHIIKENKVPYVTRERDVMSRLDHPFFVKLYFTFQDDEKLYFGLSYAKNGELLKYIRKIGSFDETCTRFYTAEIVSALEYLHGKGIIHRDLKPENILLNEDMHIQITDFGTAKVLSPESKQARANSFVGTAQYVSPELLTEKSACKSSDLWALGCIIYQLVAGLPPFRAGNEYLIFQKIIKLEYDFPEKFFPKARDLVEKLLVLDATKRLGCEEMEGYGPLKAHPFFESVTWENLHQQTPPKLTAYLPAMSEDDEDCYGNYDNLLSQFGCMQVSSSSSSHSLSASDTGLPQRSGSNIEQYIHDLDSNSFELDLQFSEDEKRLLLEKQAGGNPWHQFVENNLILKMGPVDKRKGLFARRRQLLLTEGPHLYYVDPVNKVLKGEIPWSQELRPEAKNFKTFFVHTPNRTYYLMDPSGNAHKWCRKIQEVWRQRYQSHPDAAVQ
# [11] = target: mTOR (Homo sapiens, UniProt P42345); assay: Panel of 98 purified protein kinases: mTOR; type: biochemical; settings: 98 purified protein kinases panel
# [12] = target: PI3Kγ (Homo sapiens, UniProt P48736); assay: Panel of 98 purified protein kinases: PI3Kγ; type: biochemical; settings: 98 purified protein kinases panel, data not shown
# PI3Kγ, sequence (P48736 whole entry, species assumed): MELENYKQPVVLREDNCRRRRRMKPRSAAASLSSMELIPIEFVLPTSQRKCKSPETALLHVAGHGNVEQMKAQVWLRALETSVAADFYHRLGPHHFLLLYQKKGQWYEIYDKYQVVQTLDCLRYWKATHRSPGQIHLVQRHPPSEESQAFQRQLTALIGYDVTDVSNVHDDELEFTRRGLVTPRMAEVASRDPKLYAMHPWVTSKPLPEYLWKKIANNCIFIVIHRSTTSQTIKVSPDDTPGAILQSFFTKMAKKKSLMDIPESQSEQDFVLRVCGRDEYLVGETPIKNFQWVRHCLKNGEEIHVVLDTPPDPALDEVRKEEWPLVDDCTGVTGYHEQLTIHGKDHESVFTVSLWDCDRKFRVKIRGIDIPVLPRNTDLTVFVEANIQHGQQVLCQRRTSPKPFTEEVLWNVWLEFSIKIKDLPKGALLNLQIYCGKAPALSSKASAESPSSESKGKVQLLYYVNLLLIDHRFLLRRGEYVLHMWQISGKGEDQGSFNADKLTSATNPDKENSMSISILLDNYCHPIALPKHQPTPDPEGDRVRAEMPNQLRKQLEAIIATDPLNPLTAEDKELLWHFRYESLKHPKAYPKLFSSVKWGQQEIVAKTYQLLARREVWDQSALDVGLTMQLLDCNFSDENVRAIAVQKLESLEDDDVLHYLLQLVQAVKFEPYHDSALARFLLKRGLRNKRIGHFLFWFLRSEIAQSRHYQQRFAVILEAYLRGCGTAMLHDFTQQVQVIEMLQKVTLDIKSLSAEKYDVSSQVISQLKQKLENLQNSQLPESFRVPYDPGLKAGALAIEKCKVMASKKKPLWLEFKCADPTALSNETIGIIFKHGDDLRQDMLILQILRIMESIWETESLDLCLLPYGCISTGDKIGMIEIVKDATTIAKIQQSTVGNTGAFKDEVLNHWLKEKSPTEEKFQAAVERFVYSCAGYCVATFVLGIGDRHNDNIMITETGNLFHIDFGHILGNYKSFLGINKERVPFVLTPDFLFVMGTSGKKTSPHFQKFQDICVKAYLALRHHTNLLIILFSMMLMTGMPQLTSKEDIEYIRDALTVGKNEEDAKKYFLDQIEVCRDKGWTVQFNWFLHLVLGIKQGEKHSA
# [13] = tested on: RIP-Tag2 tumors; assay: Vascular regrowth after cessation of OSI-930 in RIP-Tag2 tumors; type: in vivo, mice
# [14] = tested on: GEO colorectal xenograft; assay: GEO xenograft pharmacodynamics; type: in vivo, mice; settings: GEO xenografts, 12 days
# Method in brief: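 GEO cells implanted s.c. in right flank of nu/nu CD-1 mice and dosed for 12 days. Tumors collected 2, 8 and 24 h post-dose and snap frozen. Phospho- and total 4E-BP1 (37/46), Akt (473), S6 (235/236) quantified by Western blot; n=2.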
# [15] = target: PIP5Kγ (Homo sapiens, UniProt O60331); assay: Panel of 98 purified protein kinases: PIP5Kγ; type: biochemical; settings: 98 purified protein kinases panel, data not shown
# PIP5Kγ, sequence (O60331 whole entry): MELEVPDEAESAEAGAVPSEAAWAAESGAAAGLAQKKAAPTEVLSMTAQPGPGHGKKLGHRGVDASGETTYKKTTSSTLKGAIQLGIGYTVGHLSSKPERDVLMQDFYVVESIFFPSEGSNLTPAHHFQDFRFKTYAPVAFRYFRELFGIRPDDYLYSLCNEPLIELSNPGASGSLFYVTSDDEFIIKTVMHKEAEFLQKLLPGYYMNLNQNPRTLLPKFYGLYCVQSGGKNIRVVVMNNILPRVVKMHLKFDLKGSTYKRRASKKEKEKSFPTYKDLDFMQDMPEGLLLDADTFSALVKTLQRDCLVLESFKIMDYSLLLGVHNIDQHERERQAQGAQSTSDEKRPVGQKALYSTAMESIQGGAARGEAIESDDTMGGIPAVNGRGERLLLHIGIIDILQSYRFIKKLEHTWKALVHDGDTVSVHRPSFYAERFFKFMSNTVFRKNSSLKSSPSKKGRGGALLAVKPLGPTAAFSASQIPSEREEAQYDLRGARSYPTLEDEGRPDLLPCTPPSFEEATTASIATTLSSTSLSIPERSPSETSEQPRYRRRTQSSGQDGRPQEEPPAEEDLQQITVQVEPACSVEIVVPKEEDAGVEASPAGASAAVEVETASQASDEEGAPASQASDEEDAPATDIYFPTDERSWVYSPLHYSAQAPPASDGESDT
# [16] = tested on: RIP-Tag2 tumors; assay: Intratumoral hemorrhage; type: in vivo, mice; settings: 4 days after cessation of OSI-930
# Method in brief: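 Regrowth design in 10-week-old RIP-Tag2 mice: OSI-930 for 7 days, then vehicle, test compound or rapamycin for 4 days; vehicle-only arm runs 11 days. Perfusion-fixed tumors cut at 60–80 µm. Erythrocytes immunostained; area density from fluorescence images at empirical threshold 30–50. Values are SEM of 3–8 mice per group; ANOVA with Fisher PLSD.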
SMILES,VEGF-B expression [1],"empty basement membrane sleeves (vessel regression) ([2]; RIP-Tag2, 7 days)",inhibition of RET [3],inhibition of PI3Kδ [5],4E-BP1 phosphorylation at Ser37/46 [6],Akt phosphorylation at mTORC2-specific Ser473 site [6],tumor growth [7],Akt and 4E-BP1 phosphorylation [8],activity against PDK1 [10],inhibition of mTOR [11],inhibition of PI3Kγ [12],further results
Nc1nccn2c1c(-c1cc3cccc(Cl)c3[nH]1)nc2[C@H]1CC[C@H](C(=O)O)CC1 [OXA-01],unchanged,not apparent,greater than 90%,greater than 90%,inhibited,dose-dependently attenuated,slowed tumor growth more than did rapamycin,decreased,inactive,fully inhibited,greater than 90%,"reduction of tumor vascularity (CD31) ([2]; RIP-Tag2, at 1, 2, or 4 days): not detectably reduced; inhibition of JNK3 [4]: inhibited; apoptosis measured by activated-caspase-3 ([8]; 7 days): increased; cellular proliferation determined by phospho-histone H3 ([8]; 7 days): decreased; inhibition of MEK2 [9]: inhibited; decrease in tumor vessel regrowth ([13]; named drug for 1 day after withdrawal of OSI-930, data not shown): no significant decrease"
COc1cccc2cc(-c3nc([C@H]4CC[C@H](C(=O)O)CC4)n4ncnc(N)c34)[nH]c12 [OSI-027],–,–,greater than 90%,greater than 90%,inhibited,dose-dependently attenuated,slowed tumor growth more than did rapamycin,–,inactive,fully inhibited,greater than 90%,"4E-BP1, Akt, and S6 phosphorylation ([14]; 65 mg/kg, after 2 hours): decreased; inhibition of PIP5Kγ [15]: significantly inhibited"
O=C(Nc1ccc(OC(F)(F)F)cc1)c1sccc1NCc1ccnc2ccccc12 [OSI-930],–,numerous,–,–,–,–,–,–,–,–,–,"decrease in vessel density ([13]; OSI-930 7 days, then vehicle 4 days after cessation): 18%; reduction of tumor vascularity ([13]; regrowth study, OSI-930 for 7 days): 63%; TER-119 levels, difference from baseline [16]: ≤ 28%"
"CO[C@H]1C[C@@H]2CC[C@@H](C)[C@@](O)(O2)C(=O)C(=O)N2CCCC[C@H]2C(=O)O[C@H]([C@H](C)C[C@@H]2CC[C@@H](O)[C@H](OC)C2)CC(=O)[C@H](C)/C=C(\C)[C@@H](O)[C@@H](OC)C(=O)[C@H](C)C[C@H](C)/C=C/C=C/C=C/1C [rapamycin, reference compound]",unchanged,not apparent,–,–,failed to inhibit,failed to inhibit,–,not observed,–,–,–,"reduction of VEGF-A (densitometric analysis) [1]: no significant reduction; reduction of tumor vascularity (CD31) compared to baseline ([2]; RIP-Tag2, 7 days): not significantly reduced; S6Kinase and its substrate S6 [6]: inhibited; phospho-S6 and phospho-4E-BP1 ([14]; 20 mg/kg): inhibited; phopsho-S6K relative to control [8]: inhibited"
